Reference: ChEMBL document CHEMBL1158358, “Synthesis, antimicrobial and cytotoxic activities of some 5-arylidene-4-thioxo-thiazolidine-2-ones” (Eur J Med Chem, 2009)
Values after ≈ are worked out from the molar mass of the structure shown.

Key:
Assay type in all cases: functional
Candida albicans [1] = test: Antimicrobial activity against Candida albicans UFPEDA 1007 at 300 ug/disk after 48 hrs by disk diffusion method; conditions: UFPEDA 1007, 48 h, read-out: IZ
How it was run: (§1)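 Preliminary screen by disk diffusion. Paper disks (6 mm) holding 300 µg of compound were placed on agar plates inoculated with a standardized microbial suspension. DMSO-only disks served as negative controls. A mean inhibition zone below 7 mm was scored as no sensitivity. Values are means, n = 3.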

Enterococcus faecalis [2] = test: Antimicrobial activity against multidrug-resistant Enterococcus faecalis H.C. 24962 isolate after 20 hrs by twofold serial dilution technique; conditions: H.C. 24962, 20 h
How it was run: (§2)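 Twofold serial dilution MIC in agar plates against Gram-positive strains and multidrug-resistant clinical isolates. Inoculum applied was 10⁵ CFU/plate. Plates with culture medium plus DMSO served as negative control. MIC was read after incubation at 35 °C for 20 h.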

[3] = tested on: Mycolicibacterium smegmatis; test: Antimicrobial activity against Mycobacterium smegmatis UFPEDA 71 after 20 hrs by twofold serial dilution technique; conditions: UFPEDA 71, 20 h
How it was run: (§3)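 MIC was determined by twofold serial dilution. Bacteria were tested in plates at 10⁵ CFU/plate and read after 20 h. C. albicans was tested in tubes at 10³ CFU/tube and read after 48 h. All incubations were at 35 °C. Medium plus DMSO served as the negative control.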

Pseudomonas aeruginosa = test: Antimicrobial activity against Pseudomonas aeruginosa UFPEDA 39 at 300 ug/disk after 24 hrs by disk diffusion method; conditions: UFPEDA 39, 24 h, read-out: IZ; how it was run: as §1
[4] = tested on: Mycolicibacterium smegmatis; test: Antimicrobial activity against Mycobacterium smegmatis UFPEDA 71 at 300 ug/disk after 24 hrs by disk diffusion method; conditions: UFPEDA 71, 24 h, read-out: IZ; how it was run: as §1
Staphylococcus aureus [5] = test: Antimicrobial activity against multidrug-resistant Staphylococcus aureus H.C. 20905 isolate after 20 hrs by twofold serial dilution technique; conditions: H.C. 20905, 20 h; how it was run: as §2
NCI-H292 [6] = test: Cytotoxicity against human NCI-H292 cells at 2.5 ug/mL after 72 hrs by MTT assay; conditions: NCI-H292, 72 h, read-out: GI
How it was run: (§4)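 MTT antiproliferative assay. Cells were diluted to 10⁵ cells/mL in 96-well plates and preincubated for 24 h at 37 °C in humid 5% CO₂. Compounds or vincristine (reference) were then added. Formazan was dissolved and OD read at 540 nm, compared with medium-only control cells. Run in triplicate.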

Enterococcus faecalis [7] = test: Antimicrobial activity against multidrug-resistant Enterococcus faecalis H.C. 21752 isolate after 20 hrs by twofold serial dilution technique; conditions: H.C. 21752, 20 h; how it was run: as §2
Staphylococcus aureus [8] = test: Antimicrobial activity against multidrug-resistant Staphylococcus aureus H.C. 21036 isolate after 20 hrs by twofold serial dilution technique; conditions: H.C. 21036, 20 h; how it was run: as §2
Enterococcus faecalis [9] = test: Antimicrobial activity against multidrug-resistant Enterococcus faecalis H.C. 24708 isolate after 20 hrs by twofold serial dilution technique; conditions: H.C. 24708, 20 h; how it was run: as §2
Serratia marcescens = test: Antimicrobial activity against Serratia marcescens UFPEDA 398 at 300 ug/disk after 24 hrs by disk diffusion method; conditions: UFPEDA 398, 24 h, read-out: IZ; how it was run: as §1
Bacillus subtilis [10] = test: Antimicrobial activity against Bacillus subtilis UFPEDA 16 after 20 hrs by twofold serial dilution technique; conditions: UFPEDA 16, 20 h; how it was run: as §3
Enterococcus faecalis [11] = test: Antimicrobial activity against Enterococcus faecalis UFPEDA 138 at 300 ug/disk after 24 hrs by disk diffusion method; conditions: UFPEDA 138, 24 h, read-out: IZ; how it was run: as §1
Staphylococcus aureus [12] = test: Antimicrobial activity against multidrug-resistant Staphylococcus aureus H.C. 21141 isolate after 20 hrs by twofold serial dilution technique; conditions: H.C. 21141, 20 h; how it was run: as §2
HEp-2 [13] = test: Cytotoxicity against human Hep2 cells at 10 ug/mL after 72 hrs by MTT assay; conditions: HEp-2, 72 h, read-out: GI; how it was run: as §4
NCI-H292 [14] = test: Cytotoxicity against human NCI-H292 cells at 5 ug/mL after 72 hrs by MTT assay; conditions: NCI-H292, 72 h, read-out: GI; how it was run: as §4
Staphylococcus aureus [15] = test: Antimicrobial activity against multidrug-resistant Staphylococcus aureus H.C. 20489 isolate after 20 hrs by twofold serial dilution technique; conditions: H.C. 20489, 20 h; how it was run: as §2
Bacillus subtilis [16] = test: Antimicrobial activity against Bacillus subtilis UFPEDA 16 at 300 ug/disk after 24 hrs by disk diffusion method; conditions: UFPEDA 16, 24 h, read-out: IZ; how it was run: as §1
Micrococcus luteus [17] = test: Antimicrobial activity against Micrococcus luteus UFPEDA 06 after 20 hrs by twofold serial dilution technique; conditions: UFPEDA 06, 20 h; how it was run: as §3
Staphylococcus aureus [18] = test: Antimicrobial activity against multidrug-resistant Staphylococcus aureus H.C. 20981 isolate after 20 hrs by twofold serial dilution technique; conditions: H.C. 20981, 20 h; how it was run: as §2
NCI-H292 [19] = test: Cytotoxicity against human NCI-H292 cells at 10 ug/mL after 72 hrs by MTT assay; conditions: NCI-H292, 72 h, read-out: GI; how it was run: as §4
Enterococcus faecalis [20] = test: Antimicrobial activity against Enterococcus faecalis UFPEDA 138 after 20 hrs by twofold serial dilution technique; conditions: UFPEDA 138, 20 h; how it was run: as §3
Staphylococcus aureus [21] = test: Antimicrobial activity against Staphylococcus aureus UFPEDA 01 at 300 ug/disk after 24 hrs by disk diffusion method; conditions: UFPEDA 01, 24 h, read-out: IZ; how it was run: as §1
Staphylococcus [22] = test: Antimicrobial activity against coagulase-negative Staphylococcus H.A.M. 338 isolate after 20 hrs by twofold serial dilution technique; conditions: H.A.M. 338, 20 h; how it was run: as §3
HEp-2 [23] = test: Cytotoxicity against human Hep2 cells at 2.5 ug/mL after 72 hrs by MTT assay; conditions: HEp-2, 72 h, read-out: GI; how it was run: as §4
Enterococcus faecalis [24] = test: Antimicrobial activity against multidrug-resistant Enterococcus faecalis H.C. 21944 isolate after 20 hrs by twofold serial dilution technique; conditions: H.C. 21944, 20 h; how it was run: as §2
Staphylococcus [25] = test: Antimicrobial activity against coagulase-negative Staphylococcus H.A.M. 278 isolate after 20 hrs by twofold serial dilution technique; conditions: H.A.M. 278, 20 h; how it was run: as §3
Escherichia coli = test: Antimicrobial activity against Escherichia coli UFPEDA 224 at 300 ug/disk after 24 hrs by disk diffusion method; conditions: UFPEDA 224, 24 h, read-out: IZ; how it was run: as §1
Micrococcus luteus [26] = test: Antimicrobial activity against Micrococcus luteus UFPEDA 06 at 300 ug/disk after 24 hrs by disk diffusion method; conditions: UFPEDA 06, 24 h, read-out: IZ; how it was run: as §1
Candida albicans [27] = test: Antimicrobial activity against Candida albicans UFPEDA 1007 after 48 hrs by twofold serial dilution technique; conditions: UFPEDA 1007, 48 h; how it was run: as §3
HEp-2 [28] = test: Cytotoxicity against human Hep2 cells at 5 ug/mL after 72 hrs by MTT assay; conditions: HEp-2, 72 h, read-out: GI; how it was run: as §4
HEp-2 [29] = test: Cytotoxicity against human Hep2 cells at 1.25 ug/mL after 72 hrs by MTT assay; conditions: HEp-2, 72 h, read-out: GI; how it was run: as §4
Staphylococcus aureus [30] = test: Antimicrobial activity against multidrug-resistant Staphylococcus aureus H.C. 20794 isolate after 20 hrs by twofold serial dilution technique; conditions: H.C. 20794, 20 h; how it was run: as §2
Staphylococcus aureus [31] = test: Antimicrobial activity against Staphylococcus aureus UFPEDA 01 after 20 hrs by twofold serial dilution technique; conditions: UFPEDA 01, 20 h; how it was run: as §2
NCI-H292 [32] = test: Cytotoxicity against human NCI-H292 cells at 1.25 ug/mL after 72 hrs by MTT assay; conditions: NCI-H292, 72 h, read-out: GI; how it was run: as §4

Row | SMILES | zone of inhibition at 300 µg/disc (Candida albicans [1]) [mm] | MIC (Enterococcus faecalis [2]) [µg/mL] | MIC [3] [µg/mL] | zone of inhibition at 300 µg/disc (Pseudomonas aeruginosa) [mm] | zone of inhibition at 300 µg/disc [4] [mm] | MIC (Staphylococcus aureus [5]) [µg/mL] | MIC (Enterococcus faecalis [7]) [µg/mL] | MIC (Staphylococcus aureus [8]) [µg/mL] | MIC (Enterococcus faecalis [9]) [µg/mL] | MIC (Bacillus subtilis [10]) [µg/mL] | MIC (Staphylococcus aureus [12]) [µg/mL] | MIC (Staphylococcus aureus [15]) [µg/mL] | MIC (Micrococcus luteus [17]) [µg/mL] | MIC (Staphylococcus aureus [18]) [µg/mL] | MIC (Enterococcus faecalis [20]) [µg/mL] | MIC (Staphylococcus [22]) [µg/mL] | MIC (Enterococcus faecalis [24]) [µg/mL] | MIC (Staphylococcus [25]) [µg/mL] | MIC (Staphylococcus aureus [30]) [µg/mL] | MIC (Staphylococcus aureus [31]) [µg/mL] | also measured
1 | O=C1NC(=S)/C(=C/c2c(Cl)cccc2Cl)S1 | 15 | 16 (≈ 55.1 µM) | 4 (≈ 13.8 µM) | < 7 | 17 | 4 (≈ 13.8 µM) | 8 (≈ 27.6 µM) | 8 (≈ 27.6 µM) | 16 (≈ 55.1 µM) | 8 (≈ 27.6 µM) | 8 (≈ 27.6 µM) | 4 (≈ 13.8 µM) | 16 (≈ 55.1 µM) | 8 (≈ 27.6 µM) | 16 (≈ 55.1 µM) | 4 (≈ 13.8 µM) | 8 (≈ 27.6 µM) | 4 (≈ 13.8 µM) | 4 (≈ 13.8 µM) | 4 (≈ 13.8 µM) | inhibition of growth at 2.5 µg/mL (NCI-H292 [6]): 7.7%; zone of inhibition at 300 µg/disc (Serratia marcescens): < 7 mm; zone of inhibition at 300 µg/disc (Enterococcus faecalis [11]): < 7 mm; inhibition of growth at 10 µg/mL (HEp-2 [13]): 8.73%; inhibition of growth at 5 µg/mL (NCI-H292 [14]): 10.3%; zone of inhibition at 300 µg/disc (Bacillus subtilis [16]): 20 mm; inhibition of growth at 10 µg/mL (NCI-H292 [19]): 32.8%; zone of inhibition at 300 µg/disc (Staphylococcus aureus [21]): 20 mm; inhibition of growth at 2.5 µg/mL (HEp-2 [23]): -4.24%; zone of inhibition at 300 µg/disc (Escherichia coli): < 7 mm; zone of inhibition at 300 µg/disc (Micrococcus luteus [26]): 18 mm; MIC (Candida albicans [27]): 32 µg/mL (≈ 110 µM); inhibition of growth at 5 µg/mL (HEp-2 [28]): -2.39%; inhibition of growth at 1.25 µg/mL (HEp-2 [29]): -9.16%; inhibition of growth at 1.25 µg/mL (NCI-H292 [32]): 4.36%
2 | O=C1NC(=S)/C(=C/c2cccc(Cl)c2)S1 | 13 | 4 (≈ 15.6 µM) | 16 (≈ 62.6 µM) | < 7 | 24 | 2 (≈ 7.82 µM) | 4 (≈ 15.6 µM) | 2 (≈ 7.82 µM) | 4 (≈ 15.6 µM) | 8 (≈ 31.3 µM) | 8 (≈ 31.3 µM) | 2 (≈ 7.82 µM) | 8 (≈ 31.3 µM) | 2 (≈ 7.82 µM) | 8 (≈ 31.3 µM) | 2 (≈ 7.82 µM) | 4 (≈ 15.6 µM) | 16 (≈ 62.6 µM) | 2 (≈ 7.82 µM) | 2 (≈ 7.82 µM) | inhibition of growth at 2.5 µg/mL (NCI-H292 [6]): 11.2%; zone of inhibition at 300 µg/disc (Serratia marcescens): < 7 mm; zone of inhibition at 300 µg/disc (Enterococcus faecalis [11]): 22 mm; inhibition of growth at 10 µg/mL (HEp-2 [13]): 18.8%; inhibition of growth at 5 µg/mL (NCI-H292 [14]): 21.6%; zone of inhibition at 300 µg/disc (Bacillus subtilis [16]): 25 mm; inhibition of growth at 10 µg/mL (NCI-H292 [19]): 30.9%; zone of inhibition at 300 µg/disc (Staphylococcus aureus [21]): 31 mm; inhibition of growth at 2.5 µg/mL (HEp-2 [23]): 5.44%; zone of inhibition at 300 µg/disc (Escherichia coli): < 7 mm; zone of inhibition at 300 µg/disc (Micrococcus luteus [26]): 29 mm; MIC (Candida albicans [27]): 32 µg/mL (≈ 125 µM); inhibition of growth at 5 µg/mL (HEp-2 [28]): 17.6%; inhibition of growth at 1.25 µg/mL (HEp-2 [29]): -0.36%; inhibition of growth at 1.25 µg/mL (NCI-H292 [32]): 3.35%
3 | CC1=C(C(=O)O)N2C(=O)[C@@H](NC(=O)[C@H](N)c3ccccc3)[C@H]2SC1 [CEPHALEXIN ANHYDROUS] | – | 64 (≈ 184 µM) | > 128 | – | – | > 128 | 64 (≈ 184 µM) | > 128 | 64 (≈ 184 µM) | ≤ 1 | 2 (≈ 5.76 µM) | 2 (≈ 5.76 µM) | ≤ 1 | 8 (≈ 23 µM) | 64 (≈ 184 µM) | 128 (≈ 368 µM) | 64 (≈ 184 µM) | 128 (≈ 368 µM) | 4 (≈ 11.5 µM) | ≤ 1 | –
